ChEMBL document CHEMBL4808225, “Discovery and Characterization of Selective and Ligand-Efficient DYRK Inhibitors” (J Med Chem, 2021)
In brackets after ≈: the same amount, converted by molar mass.

Assays:
[1] = target: T1, Dual specificity tyrosine-phosphorylation-regulated kinase 1A (Homo sapiens, UniProt Q13627); assay: Displacement of Kinase tracer 236 from biotinylated DYRK1A (unknown origin) expressed in Escherichia coli BL21 (DE3) incubated for 1.5 hrs by TR-FRET assay
[2] = Metabolic stability in human liver microsomes; format: ADME, Microsome; conditions: read-out: Stabilty
[3] = Metabolic stability in rat liver microsomes; format: ADME, Microsome; conditions: read-out: Stabilty
[4] = Thermodynamic solubility of the compound at pH 6.8; format: physicochemical; conditions: buffer, read-out: Therm_solubility
Summary of the method: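 Thermodynamic solubility measured at pH 6.8 in a single experiment, reported in […].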

[5] = target: Dual specificity tyrosine-phosphorylation-regulated kinase 1B (Homo sapiens) (UniProt Q9Y463); assay: Inhibition of wild-type human full length DYRK1B (M1 to S629 residues) expressed in bacterial expression system assessed as remaining activity at 1 uM by Kinomescan method relative to control
Summary of the method: (§1)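 KINOMEscan competition binding panel run with inhibitor at 1 μM; read-out is remaining kinase activity (percent of control).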

[6] = target: T2, Dual specificity tyrosine-phosphorylation-regulated kinase 2 (Homo sapiens) (UniProt Q92630); assay: Inhibition of wild-type human full length DYRK2 (M1 to S528 residues) expressed in mammalian expression system assessed as remaining activity at 1 uM by Kinomescan method relative to control; summary of the method: as §1
T2 sequence (whole entry): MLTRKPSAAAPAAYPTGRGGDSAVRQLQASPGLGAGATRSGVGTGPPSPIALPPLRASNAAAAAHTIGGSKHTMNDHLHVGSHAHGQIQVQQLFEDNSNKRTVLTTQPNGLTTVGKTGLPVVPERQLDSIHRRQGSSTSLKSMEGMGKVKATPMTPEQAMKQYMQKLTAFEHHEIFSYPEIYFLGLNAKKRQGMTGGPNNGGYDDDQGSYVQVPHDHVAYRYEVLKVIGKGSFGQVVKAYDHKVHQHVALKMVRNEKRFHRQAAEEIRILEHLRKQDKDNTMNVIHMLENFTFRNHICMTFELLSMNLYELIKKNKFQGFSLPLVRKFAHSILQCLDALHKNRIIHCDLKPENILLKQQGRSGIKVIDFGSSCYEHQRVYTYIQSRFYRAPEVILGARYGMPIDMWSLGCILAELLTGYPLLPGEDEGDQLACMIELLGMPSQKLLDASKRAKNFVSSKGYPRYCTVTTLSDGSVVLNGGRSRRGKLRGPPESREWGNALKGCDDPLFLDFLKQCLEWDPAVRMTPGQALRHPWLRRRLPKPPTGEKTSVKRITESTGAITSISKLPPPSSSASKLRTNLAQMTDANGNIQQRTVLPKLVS

[7] = target: Dual specificity protein kinase CLK1 (Homo sapiens, UniProt P49759); assay: Inhibition of wild-type human full length CLK1 (M1 to I484 residues) expressed in bacterial expression system assessed as remaining activity at 1 uM by Kinomescan method relative to control; summary of the method: as §1
[8] = target: Dual specificity protein kinase CLK2 (Homo sapiens) (UniProt P49760); assay: Inhibition of wild-type human partial length CLK2 (D144 to R498 residues) expressed in bacterial expression system assessed as remaining activity at 1 uM by Kinomescan method relative to control; summary of the method: as §1
[9] = target: Dual specificity protein kinase CLK3 (Homo sapiens) (UniProt P49761); assay: Inhibition of wild-type human full length CLK3 (M1 to R490 residues) expressed in bacterial expression system assessed as remaining activity at 1 uM by Kinomescan method relative to control; summary of the method: as §1
[10] = target: Cyclin-dependent kinase 2 (Homo sapiens) (UniProt P24941); assay: Inhibition of wild-type human full length CDK2 (M1 to L298 residues) expressed in bacterial expression system assessed as remaining activity at 1 uM by Kinomescan method relative to control; summary of the method: as §1
[11] = target: Glycogen synthase kinase-3 beta (Homo sapiens) (UniProt P49841); assay: Inhibition of wild-type human full length GSK3B (M1 to T433 residues) expressed in mammalian expression system assessed as remaining activity at 1 uM by Kinomescan method relative to control; summary of the method: as §1
[12] = target: T1, Dual specificity tyrosine-phosphorylation-regulated kinase 1A; assay: Binding affinity to biotinylated DYRK1A (unknown origin) expressed in Escherichia coli BL21 (DE3) assessed as dissociation constant measured up to 5 min by SPR method

Sequence of Dual specificity protein kinase CLK1 (P49759 whole entry, looked up, the tested form may be a part): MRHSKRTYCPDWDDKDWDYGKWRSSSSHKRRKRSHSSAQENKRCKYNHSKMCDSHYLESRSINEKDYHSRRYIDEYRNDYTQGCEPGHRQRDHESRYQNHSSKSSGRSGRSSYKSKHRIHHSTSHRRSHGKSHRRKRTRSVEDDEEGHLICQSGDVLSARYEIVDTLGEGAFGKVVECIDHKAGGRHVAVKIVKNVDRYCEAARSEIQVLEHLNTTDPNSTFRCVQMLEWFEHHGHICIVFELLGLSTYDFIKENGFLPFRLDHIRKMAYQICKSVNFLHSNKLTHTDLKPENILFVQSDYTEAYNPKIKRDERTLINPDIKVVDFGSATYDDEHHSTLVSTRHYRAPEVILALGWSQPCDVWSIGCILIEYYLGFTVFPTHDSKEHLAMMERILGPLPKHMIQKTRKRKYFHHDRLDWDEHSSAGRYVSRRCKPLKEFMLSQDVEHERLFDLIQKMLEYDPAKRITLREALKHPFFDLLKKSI
Sequence of Dual specificity protein kinase CLK2 (Homo sapiens) (P49760 whole entry, looked up, the tested form may be a part): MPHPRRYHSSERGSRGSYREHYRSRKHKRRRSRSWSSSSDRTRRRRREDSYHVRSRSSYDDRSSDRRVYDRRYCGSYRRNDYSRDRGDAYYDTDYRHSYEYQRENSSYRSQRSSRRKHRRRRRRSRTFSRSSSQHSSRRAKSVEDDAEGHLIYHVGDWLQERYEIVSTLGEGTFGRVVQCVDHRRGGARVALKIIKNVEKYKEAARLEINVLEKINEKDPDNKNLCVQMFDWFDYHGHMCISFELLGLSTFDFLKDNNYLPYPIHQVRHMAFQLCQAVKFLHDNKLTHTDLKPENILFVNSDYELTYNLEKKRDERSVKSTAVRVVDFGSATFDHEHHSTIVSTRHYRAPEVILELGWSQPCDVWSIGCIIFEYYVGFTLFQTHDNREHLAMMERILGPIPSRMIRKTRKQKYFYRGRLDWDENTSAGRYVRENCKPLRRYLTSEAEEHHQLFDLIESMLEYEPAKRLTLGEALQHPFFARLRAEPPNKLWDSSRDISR
Sequence of Dual specificity tyrosine-phosphorylation-regulated kinase 1B (Homo sapiens) (Q9Y463 whole entry, looked up, the tested form may be a part): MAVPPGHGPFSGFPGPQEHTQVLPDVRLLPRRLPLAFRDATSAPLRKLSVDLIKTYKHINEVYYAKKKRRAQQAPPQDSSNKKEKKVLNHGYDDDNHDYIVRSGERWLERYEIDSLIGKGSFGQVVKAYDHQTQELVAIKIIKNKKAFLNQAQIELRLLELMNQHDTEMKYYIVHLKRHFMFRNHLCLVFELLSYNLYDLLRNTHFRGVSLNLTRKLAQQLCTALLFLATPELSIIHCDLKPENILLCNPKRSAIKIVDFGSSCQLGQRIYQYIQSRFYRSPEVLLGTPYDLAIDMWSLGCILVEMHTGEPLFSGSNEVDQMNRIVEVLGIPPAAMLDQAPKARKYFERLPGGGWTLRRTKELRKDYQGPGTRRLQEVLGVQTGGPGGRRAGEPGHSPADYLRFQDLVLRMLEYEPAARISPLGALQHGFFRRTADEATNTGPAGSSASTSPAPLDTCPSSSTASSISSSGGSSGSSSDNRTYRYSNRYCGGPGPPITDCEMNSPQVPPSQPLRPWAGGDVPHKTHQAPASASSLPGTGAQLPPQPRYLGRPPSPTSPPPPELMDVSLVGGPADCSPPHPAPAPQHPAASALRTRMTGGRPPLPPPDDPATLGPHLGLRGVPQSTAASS
Sequence of Dual specificity protein kinase CLK3 (Homo sapiens) (P49761 whole entry, looked up, the tested form may be a part): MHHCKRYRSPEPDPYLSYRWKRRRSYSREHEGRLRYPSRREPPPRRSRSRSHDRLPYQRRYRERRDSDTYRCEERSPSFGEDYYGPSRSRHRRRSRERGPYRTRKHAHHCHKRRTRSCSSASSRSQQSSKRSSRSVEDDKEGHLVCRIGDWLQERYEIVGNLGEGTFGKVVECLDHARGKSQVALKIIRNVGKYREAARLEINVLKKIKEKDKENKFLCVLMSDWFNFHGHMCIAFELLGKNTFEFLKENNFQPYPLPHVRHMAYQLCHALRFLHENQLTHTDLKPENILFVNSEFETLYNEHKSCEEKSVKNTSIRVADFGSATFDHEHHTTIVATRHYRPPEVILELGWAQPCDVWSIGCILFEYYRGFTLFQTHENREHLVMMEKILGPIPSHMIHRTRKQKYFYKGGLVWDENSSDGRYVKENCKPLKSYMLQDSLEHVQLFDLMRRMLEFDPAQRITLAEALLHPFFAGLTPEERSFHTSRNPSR
Sequence of Glycogen synthase kinase-3 beta (Homo sapiens) (P49841 whole entry, looked up, the tested form may be a part): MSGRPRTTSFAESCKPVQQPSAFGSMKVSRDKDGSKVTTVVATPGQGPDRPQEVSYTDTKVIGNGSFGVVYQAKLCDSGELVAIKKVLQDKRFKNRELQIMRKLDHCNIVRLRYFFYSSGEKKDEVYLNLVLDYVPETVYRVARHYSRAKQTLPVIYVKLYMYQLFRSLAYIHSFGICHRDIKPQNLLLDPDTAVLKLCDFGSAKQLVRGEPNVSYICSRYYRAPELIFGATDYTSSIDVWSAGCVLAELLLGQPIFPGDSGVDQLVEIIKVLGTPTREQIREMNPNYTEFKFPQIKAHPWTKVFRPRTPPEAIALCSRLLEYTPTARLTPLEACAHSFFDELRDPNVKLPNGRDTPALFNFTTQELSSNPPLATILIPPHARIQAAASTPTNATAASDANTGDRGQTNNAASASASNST

With COc1ccnn2ncc(-c3ccnc(N(C)C)n3)c12 the IC50 [1] was 138 nM, the microsomal CLint [2] was 89 µL/min/mg and the microsomal CLint [3] was 77 µL/min/mg. The solubility thermodynamic [4] was 70 µg/mL (≈ 259 µM), the Activity [5] was 0.7% and the Activity [6] was 24%. For the same compound, the Activity [7] was 7.8%, the Activity [8] was 12% and the Activity [9] was 83%. It also gave an Activity [10] of 100% and an Activity [11] of 100%.
With F[C@H]1CCN(c2nccc(-c3cnn4ncccc34)n2)C1 the IC50 [1] was 186 nM.
In the case of CN(C)c1ncc(C(F)(F)F)c(-c2cnn3ncccc23)n1, the IC50 [1] is reported as 12900 nM.
CN(C)c1nccc(-c2cnc3cccnn23)n1 gave an IC50 [1] of 55000 nM.
For CN(C)c1nccc(-c2c[nH]c3cnccc23)n1, the IC50 [1] was 1020 nM.
In the case of COc1cnc(N(C)C)nc1-c1cnn2ncccc12, the IC50 [1] is reported as 1170 nM.
In the case of CN(CCCC(F)(F)F)c1nccc(-c2cnn3ncccc23)n1, the IC50 [1] is reported as 100 nM.
Work on CC(C)N(c1nccc(-c2cnn3ncccc23)n1)C1CC1 yielded an IC50 [1] of 1200 nM.
CNc1nccc(-c2cnn3ncccc23)n1 showed an IC50 [1] of 182 nM and a Kd [12] of 55 nM.
For CN(C)c1ncc(Br)c(-c2cnn3ncccc23)n1, the IC50 [1] was 1580 nM.
CN(C)c1cccc(-c2cnn3ncccc23)n1 gave an IC50 [1] of 912 nM.
Compound COCCCN(C)c1nccc(-c2cnn3ncccc23)n1 has an IC50 [1] of 219 nM.
N[C@H]1CCN(c2nccc(-c3cnn4ncccc34)n2)C1 gave a microsomal CLint [2] of 199 µL/min/mg, a microsomal CLint [3] of 48 µL/min/mg and a solubility thermodynamic [4] of 1920 µg/mL (≈ 6820 µM). It also gave an Activity [5] of 18%, an Activity [6] of 29% and an Activity [7] of 36%. For the same compound, the Activity [8] was 72%, the Activity [9] was 95% and the Activity [10] was 100%. It also gave an Activity [11] of 100%.
With COc1ncc(-c2ccnc(N(C)C)n2)s1 the IC50 [1] was 3980 nM.
Work on c1cnn2ncc(-c3ccnc(N4CC5(COC5)C4)n3)c2c1 yielded an IC50 [1] of 513 nM.
For CN(C)c1ncc(I)c(-c2cnn3ncccc23)n1, the IC50 [1] was 1620 nM.
CN(C)c1ncc(Cl)c(-c2cnn3ncccc23)n1 gave an IC50 [1] of 331 nM and a Kd [12] of 963 nM.
With CN(c1ccccc1)c1nccc(-c2cnn3ncccc23)n1 the microsomal CLint [2] was 450 µL/min/mg, the microsomal CLint [3] was 340 µL/min/mg and the solubility thermodynamic [4] was 50 µg/mL (≈ 165 µM).
CN(C)c1nccc(-c2cn(C)c3cnccc23)n1 showed an IC50 [1] of 977 nM.
For Cc1ccnn2ncc(-c3ccnc(N(C)C)n3)c12, the IC50 [1] was 724 nM.
CCn1cc(-c2ccnc(N(C)C)n2)c2cccnc21 gave an IC50 [1] of 7760 nM.
With CC1CCN(c2nccc(-c3cnn4ncccc34)n2)C1 (configuration not stated) the IC50 [1] was 204 nM.
For NC1CCN(c2nccc(-c3cnn4ncccc34)n2)C1 (single isomer, unassigned), the microsomal CLint [2] was 40 µL/min/mg, the microsomal CLint [3] was 66 µL/min/mg and the solubility thermodynamic [4] was 4370 µg/mL (≈ 15500 µM). For the same compound, the Activity [5] was 10%, the Activity [6] was 28% and the Activity [7] was 47%. It also gave an Activity [8] of 51%, an Activity [9] of 89% and an Activity [10] of 86%. For the same compound, the Activity [11] was 100%.
CN(C)c1nccc(-c2c[nH]c3ncccc23)n1 showed an IC50 [1] of 135 nM, a microsomal CLint [2] of 154 µL/min/mg and a microsomal CLint [3] of 234 µL/min/mg.
For c1cnn2ncc(-c3ccnc(N4CC5CC5C4)n3)c2c1 (configuration not stated), the IC50 [1] was 309 nM.
COc1cc(-c2cnn3ncccc23)nc(N(C)C)n1 showed an IC50 [1] greater than 100000 nM.
Cc1ccc2c(-c3ccnc(N(C)C)n3)cnn2n1 showed an IC50 [1] of 871 nM.
Work on CN(C)c1nccc(-c2cnn3ccccc23)n1 yielded an IC50 [1] of 891 nM.
CN(C)c1nccc(-c2cnc3ncccn23)n1 gave an IC50 [1] of 158 nM, a microsomal CLint [2] of 154 µL/min/mg and a microsomal CLint [3] of 96 µL/min/mg. For the same compound, the solubility thermodynamic [4] was 470 µg/mL (≈ 1960 µM), the Activity [5] was 6.2% and the Activity [6] was 35%. It also gave an Activity [7] of 20%, an Activity [8] of 31% and an Activity [9] of 56%. It also gave an Activity [10] of 86% and an Activity [11] of 77%.
CC1CCN(c2nccc(-c3cnn4ncccc34)n2)C1 (single isomer, unassigned) showed an IC50 [1] of 148 nM, a microsomal CLint [2] of 389 µL/min/mg and a microsomal CLint [3] of 184 µL/min/mg. It also gave a solubility thermodynamic [4] of 50 µg/mL (≈ 178 µM).
